Bioassay records deposited in PubChem BioAssay by The Scripps Research Institute Molecular Screening Center.
Sampled rows, rich in hits. Any-hit rate of the full collection: about 1.8%.
NPY1 pot ag – human NPY-Y1 potentiation or agonism, primary screen | P25929 | NPY-Y1 expressing cells, potentiator/agonist activation | activation, % at 3.6 µM | actives 0.37% (n = 220,000); in the data active = activation above about 33%, passing the limit was not always enough;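 note: cells stimulated with NPY at EC10 then isoproterenol at EC100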
Target sequence (P25929 whole entry, looked up): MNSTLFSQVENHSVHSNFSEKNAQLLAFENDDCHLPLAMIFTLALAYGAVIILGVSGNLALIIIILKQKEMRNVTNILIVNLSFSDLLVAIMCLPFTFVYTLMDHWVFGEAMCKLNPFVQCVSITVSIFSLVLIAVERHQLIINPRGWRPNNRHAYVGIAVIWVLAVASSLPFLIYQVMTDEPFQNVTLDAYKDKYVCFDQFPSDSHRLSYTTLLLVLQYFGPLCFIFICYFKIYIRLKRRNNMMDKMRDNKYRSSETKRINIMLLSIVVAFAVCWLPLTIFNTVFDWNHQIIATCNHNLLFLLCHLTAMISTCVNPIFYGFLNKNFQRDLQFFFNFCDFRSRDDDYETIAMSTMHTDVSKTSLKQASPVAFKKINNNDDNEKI
NPY2 pot ag – potentiates or activates human NPY-Y2 receptor. cells expressing NPY-Y2, potentiator/agonist read-out. AID 1359. activation, % at 3.6 µM. actives 0.45% (n = 220,000); in the data active = activation above about 27%;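 note: cells stimulated with NPY near EC25 plus isoproterenol at EC100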
Target sequence (P49146 whole entry, looked up): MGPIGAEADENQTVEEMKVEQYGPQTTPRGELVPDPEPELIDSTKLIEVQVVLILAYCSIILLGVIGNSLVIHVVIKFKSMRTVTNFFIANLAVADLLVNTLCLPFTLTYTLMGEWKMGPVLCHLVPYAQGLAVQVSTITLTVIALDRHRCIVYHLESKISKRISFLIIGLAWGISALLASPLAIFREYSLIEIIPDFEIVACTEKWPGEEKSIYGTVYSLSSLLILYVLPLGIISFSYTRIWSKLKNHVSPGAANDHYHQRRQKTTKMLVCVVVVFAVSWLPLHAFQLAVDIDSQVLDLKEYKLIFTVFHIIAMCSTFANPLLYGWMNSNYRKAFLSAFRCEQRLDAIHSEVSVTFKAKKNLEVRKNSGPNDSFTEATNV
NPY Y2 blocker – blocks the human neuropeptide Y Y2 receptor. P49146. NPY-Y2 expressing cells, antagonist mode. inhibition, % at 2.7 µM. actives 0.99% (n = 140,000); in the data active = inhibition above about 17%
NPY-Y1 antag – NPY-Y1 (human) receptor antagonism; HEK293-CNG Y1 cells, membrane potential fluorescence; NPY at EC95, then isoproterenol; inhibition, % at 3.6 µM; actives 1% (n = 200,000); AID 1040;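 active = inhibition above the campaign mean inhibition of all tested compounds plus 3 SD, cut at about 20% in these data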
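System: HEK293 cells with Y1 receptor plus CNG channel / Probe or stimulus: NPY 25 nM then isoproterenol 1 µM plus Ro 20-1724 25 µM / Compound: one concentration, 3.6 µM, in 0.4% DMSO / Schedule: compound incubation 1 h at room temperature, readout 45 min post-stimulation / Measured by: membrane potential fluorescence / Read-out: % inhibition of NPY effect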
NPY-Y1 pot conf – human NPY-Y1 potentiation or agonism, confirmation | shares compounds with NPY1 pot ag | cell-based NPY-Y1 potentiator/agonist assay | activation, % at 3.6 µM | actives 20% (n = 280) | AID 1546; in the data active = activation above about 45%;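 note: cells challenged with NPY at its EC10 plus isoproterenol stimulus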
NPY-Y2 counter – NPY-Y2 potentiation or agonism as NPY-Y1 counter-screen; shares compounds with NPY1 pot ag; HEK293-CNG cells, membrane-potential fluorescence (FLIPR), 1536-well; activation, % at 3.6 µM; actives 20% (n = 280); in the data active = activation above about 33%
NPY-Y1 ag – activates human NPY-Y1, counter-screen for NPY-Y1 potentiators; HEK293 Y1-CNGC, membrane potential fluorescence, agonist mode; actives 50% (n = 280); AID 1697; shares compounds with NPY1 pot ag; activation, % at 3.6 µM;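 active = percent activation above the mean of DMSO-only control wells plus 3 SD of those wells, cut at about 18% in these data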;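 note: cells challenged with isoproterenol plus Ro 20-1724 with no NPY in test wells; Y1 agonism lowers isoproterenol-driven cAMP and reduces probe fluorescence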
NPY-Y2 agonist – human NPY-Y2 agonism as NPY-Y1 counter-screen | actives 67% (n = 280) | shares compounds with NPY1 pot ag | activation, % at 3.6 µM | HEK293 Y2-CNGC, membrane potential fluorescence, agonist mode;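 active = activation above the solvent-only control wells' mean plus 3 SD, cut at about 11% in these data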;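 note: agonism lowers cAMP so well fluorescence drops in active wells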
CNGC inh 2 – blocks cyclic nucleotide gated channel in NPY-Y1 counter-screen | shares compounds with NPY1 pot ag | HEK293-CNG parental, isoproterenol cAMP, membrane potential fluorescence | inhibition, % at 3.6 µM | actives 42% (n = 280) | AID 1704;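 active = inhibition above the mean of stimulated solvent-only control wells plus 3 SD, cut at about 22% in these data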
Large screens that a line does not name were inactive (follow-up assays come after a bar, where shown).

Cc1ccc(S(=O)(=O)N(C)C)cc1NC(=O)Nc1c(-c2ccccc2)noc1C	none (no result: NPY Y2 blocker, NPY-Y1 antag)
O=C1N=c2ccccc2=C1c1sc(=S)n(Cc2ccccc2Cl)c1O	NPY1 pot ag 72.4 (no result: NPY Y2 blocker, NPY-Y1 antag) | NPY-Y1 pot conf inactive | NPY-Y2 counter 37.8 | NPY-Y1 ag 24.8 | NPY-Y2 agonist 30.4 | CNGC inh 2 29.8
CC(=O)c1sc(Nc2nc3ccc(F)cc3s2)nc1C	NPY1 pot ag 45 | NPY-Y1 pot conf inactive | NPY-Y2 counter inactive | NPY-Y1 ag inactive | NPY-Y2 agonist 20 | CNGC inh 2 inactive
COC(=O)c1ccc(/C=N/Nc2nc(N3CCCCC3)nc(N3CCCCC3)n2)cc1	NPY1 pot ag 72 (no result: NPY Y2 blocker) | NPY-Y1 pot conf inactive | NPY-Y2 counter inactive | NPY-Y1 ag inactive | NPY-Y2 agonist inactive | CNGC inh 2 inactive
COc1ccccc1NC(=O)Nc1ccc(-n2ccc(C(F)(F)F)n2)cc1	NPY1 pot ag 55 (no result: NPY Y2 blocker, NPY-Y1 antag) | NPY-Y1 pot conf 65 | NPY-Y2 counter 49 | NPY-Y1 ag 55 | NPY-Y2 agonist 38 | CNGC inh 2 36
CCOC(=O)c1cc(-c2ccco2)nc2c1c(C)nn2CCC#N	none
CCOC(=O)CSC1=C(C#N)C(c2ccc(Cl)cc2)CC(=O)N1 (stereo not given)	none
CC1(C)CC[C@]2(C(=O)O)CC[C@]3(C)C(=CCC4[C@@]5(C)CC[C@H](O)C(C)(C)C5CC[C@]43C)C2C1 (stereo not given in full)	none
O=[N+]([O-])c1ccc(/C=C/C2=NN(c3ccccc3)C(c3ccco3)C2)o1 (stereo not given)	NPY1 pot ag 36 (no result: NPY Y2 blocker) | NPY-Y1 pot conf 60 | NPY-Y2 counter 45 | NPY-Y1 ag 56 | NPY-Y2 agonist 58 | CNGC inh 2 45
Cc1cc(OC(=O)c2cc(Cl)nc3ccccc23)ccc1Cl	none
O=C(CN1c2ccccc2Sc2ccccc21)NNC(=S)Nc1ccc(Cl)cc1Cl	NPY1 pot ag 68 | NPY-Y1 pot conf inactive | NPY-Y2 counter 37 | NPY-Y1 ag inactive | NPY-Y2 agonist 46 | CNGC inh 2 27
Cc1cn(C2CC3OCC3O2)c(=O)[nH]c1=O (stereo not given)	none
N#CC(C#N)=NNc1ccc([N+](=O)[O-])cc1	NPY1 pot ag 51.0 (no result: NPY Y2 blocker, NPY-Y1 antag) | NPY-Y1 pot conf inactive | NPY-Y2 counter inactive | NPY-Y1 ag 37.2 | NPY-Y2 agonist 35.7 | CNGC inh 2 31.8
O=[N+]([O-])c1cc(S(=O)(=O)Nc2cccc(Cl)c2)ccc1N/N=C/c1ccc(N2CCOCC2)cc1	NPY1 pot ag 66 (no result: NPY Y2 blocker, NPY-Y1 antag) | NPY-Y1 pot conf 53 | NPY-Y2 counter 61 | NPY-Y1 ag 44 | NPY-Y2 agonist 61 | CNGC inh 2 47
CCOC(=O)N1CCN(C(=O)/C(=C/c2cccs2)NC(=O)c2cccs2)CC1	NPY1 pot ag 43 (no result: NPY Y2 blocker) | NPY-Y1 pot conf inactive | NPY-Y2 counter inactive | NPY-Y1 ag inactive | NPY-Y2 agonist inactive | CNGC inh 2 inactive
CCN=c1scc(-c2cccs2)n1/N=C/c1cc(OC)ccc1O	none
CCN1CCN(c2nc3ccccc3nc2C(C#N)C(=O)OCc2ccccc2)CC1 (stereo not given)	NPY1 pot ag 40 | NPY-Y1 pot conf 62 | NPY-Y2 counter 47 | NPY-Y1 ag 41 | NPY-Y2 agonist 54 | CNGC inh 2 53
CC(C)(C)OC(=O)NCCCCCNC(=O)c1[nH]cnc1C(=O)N[C@@H](Cc1ccccc1)C(=O)OCc1ccccc1	NPY1 pot ag 58 (no result: NPY Y2 blocker) | NPY-Y1 pot conf 47 | NPY-Y2 counter inactive | NPY-Y1 ag 32 | NPY-Y2 agonist 19 | CNGC inh 2 28
Cc1cccc(Nc2c(-c3ccc(O)cc3)nc3ncccn23)c1	NPY1 pot ag 40 (no result: NPY Y2 blocker) | NPY-Y1 pot conf inactive | NPY-Y2 counter inactive | NPY-Y1 ag inactive | NPY-Y2 agonist 31 | CNGC inh 2 23
S=c1[nH]nc(-c2cccnc2)o1	none
CC1CCN(c2ncnc3ccccc23)CC1	NPY1 pot ag 40.3 | NPY-Y1 pot conf inactive | NPY-Y2 counter inactive | NPY-Y1 ag inactive | NPY-Y2 agonist inactive | CNGC inh 2 inactive
FC(F)(F)c1cccc(NC(=S)Nc2ccc(Cl)c(Cl)c2)c1	NPY1 pot ag 45 (no result: NPY Y2 blocker, NPY-Y1 antag) | NPY-Y1 pot conf inactive | NPY-Y2 counter inactive | NPY-Y1 ag inactive | NPY-Y2 agonist 25 | CNGC inh 2 inactive
Cc1ccc(S(=O)(=O)N(CC(=O)O)Cc2ccccc2F)cc1	none
Cc1ccccc1C(=O)N1CCN(c2ccc(NC(=S)NC(=O)c3cccs3)cc2)CC1	NPY1 pot ag 36 (no result: NPY Y2 blocker) | NPY-Y1 pot conf inactive | NPY-Y2 counter inactive | NPY-Y1 ag inactive | NPY-Y2 agonist 15 | CNGC inh 2 inactive
N#C/C(=C\c1ccc(O)c([N+](=O)[O-])c1)c1nc2ccccc2s1	NPY1 pot ag 39 (no result: NPY Y2 blocker) | NPY-Y1 pot conf inactive | NPY-Y2 counter inactive | NPY-Y1 ag inactive | NPY-Y2 agonist inactive | CNGC inh 2 inactive
O=C(c1cc(COc2ccc(F)cc2Cl)on1)N1CCCC(c2ccccc2)C1 (stereo not given)	none (no result: NPY Y2 blocker)
CC1c2ccccc2SC(CCCN(C)C)c2ccccc21 (stereo not given)	none
C=CC(=O)N1c2ccccc2Sc2ccc(NC(=O)OCC)cc21	NPY1 pot ag 42 | NPY-Y1 pot conf inactive | NPY-Y2 counter inactive | NPY-Y1 ag 20 | NPY-Y2 agonist 13 | CNGC inh 2 inactive
Cc1nn(-c2ccccc2)c(C)c1/C=N/n1cnnc1	none (no result: NPY Y2 blocker)
Cc1ccc(O)c(-c2cc3ccccc3[nH]2)c1	NPY1 pot ag 47 | NPY-Y1 pot conf inactive | NPY-Y2 counter inactive | NPY-Y1 ag 38 | NPY-Y2 agonist 42 | CNGC inh 2 31
CCCCOn1c(C)c(C(=O)OCC)c2c3no[n+]([O-])c3ccc21	none
CCc1cccc2c(/C=N/NC(=O)c3cccc(S(=O)(=O)Nc4ccccc4Cl)c3)c[nH]c12	NPY1 pot ag 46 | NPY-Y1 pot conf inactive | NPY-Y2 counter inactive | NPY-Y1 ag 31 | NPY-Y2 agonist 19 | CNGC inh 2 26
Cc1ccc(-n2cc(CNCCc3cscn3)c(-c3ccc(F)cc3)n2)cc1	none (no result: NPY Y2 blocker)
CCOC(=O)Cn1c(=O)oc2cc(S(=O)(=O)NCc3cccs3)ccc21	NPY1 pot ag 33 | NPY-Y1 pot conf 48 | NPY-Y2 counter inactive | NPY-Y1 ag 46 | NPY-Y2 agonist 29 | CNGC inh 2 61
COCCCn1cc(C(=O)c2ccccc2OCC(=O)Nc2cccc(F)c2)cc(C#N)c1=O	none (no result: NPY Y2 blocker)
CCOc1ccc(NC(=S)NNC(=S)Nc2cccc(C(F)(F)F)c2)cc1	NPY1 pot ag 54 (no result: NPY Y2 blocker, NPY-Y1 antag) | NPY-Y1 pot conf inactive | NPY-Y2 counter inactive | NPY-Y1 ag 24 | NPY-Y2 agonist 32 | CNGC inh 2 inactive
